Consider 19 compounds from ChEMBL document CHEMBL1127441, “Design, synthesis, and neurochemical evaluation of 2-amino-5-(alkoxycarbonyl)-3,4,5,6-tetrahydropyridines and 2-amino-5-(alkoxycarbonyl)-1,4,5,6-tetrahydropyrimidines as M1 muscarinic receptor agonists” (J Med Chem, 1994).

The species named for assay [1] is Rattus norvegicus. The experiment in a line: Stimulation of phosphoinositide (PI) metabolism in rat cortex at 100 uM. The class given is functional. The gist of the method: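 Rat cerebral cortex slices cross-chopped at 300 μm, preincubated in oxygenated Krebs-Henseleit buffer at 37 °C. Labeled 30 min with 0.3 mM [3H]inositol and 10 mM LiCl, then 45 min with agonist at 100 μM, or buffer for basal. Stopped with CHCl3/MeOH. Total [3H]inositol phosphates isolated on anion-exchange cartridges and counted. Given as % above basal; mean ± SEM, three independent experiments.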

Assay [2] concerns the target Muscarinic acetylcholine receptor. The experiment in a line: Affinity for muscarinic receptor in rat brain was measured by inhibition of [3H](R)-quinuclidinyl benzilate (QNB) binding. In kind it is tissue-based.
The target of assay [3] is T1, Muscarinic acetylcholine receptor M1 (Rattus norvegicus, UniProt P08482).
T1 sequence (P08482 whole entry): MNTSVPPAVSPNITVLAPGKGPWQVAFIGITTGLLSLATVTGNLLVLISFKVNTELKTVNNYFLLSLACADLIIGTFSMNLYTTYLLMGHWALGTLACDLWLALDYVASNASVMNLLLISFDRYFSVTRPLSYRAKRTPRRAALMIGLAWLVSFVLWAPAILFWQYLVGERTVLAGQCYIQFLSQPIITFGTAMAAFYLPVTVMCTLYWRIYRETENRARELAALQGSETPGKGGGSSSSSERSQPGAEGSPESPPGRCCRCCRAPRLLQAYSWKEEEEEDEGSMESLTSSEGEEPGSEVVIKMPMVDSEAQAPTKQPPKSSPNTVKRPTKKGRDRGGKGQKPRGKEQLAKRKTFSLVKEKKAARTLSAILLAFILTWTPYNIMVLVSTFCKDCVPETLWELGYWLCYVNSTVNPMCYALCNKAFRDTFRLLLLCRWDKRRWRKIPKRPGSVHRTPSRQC
Kind of assay: (§1) Affinity for muscarinic receptor M1 in rat brain was measured by inhibition of [3H](R)-quinuclidinyl benzilate (QNB) binding. The class given is tissue-based. The essentials: (§2)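 Competition against 50 pM [3H]-(R)-QNB in rat brain membrane suspension, about 10 pM receptors (4 mg/mL protein), 40 mM Na/K phosphate pH 7.4, varying compound concentrations. Incubation 2.0 h at room temperature, then glass fiber filtration and two cold buffer washes. Nonspecific binding with 1000-fold excess atropine. IC50 from Hill plots; mean ± SEM, three independent experiments in triplicate.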

For assay [4], the target named is Muscarinic acetylcholine receptor. The description is as §1. The class given is tissue-based. The essentials: as §2

Take `CC(C)OC(=O)C1CN=CNC1.Cl` (stereo unspecified): in assay [1], the PI metabolism is given as 7.2%.

The IC50 is the concentration needed to halve the response being measured. As to `COC(=O)C1CN=C(N)NC1.Cl` (stereo unspecified), the PI metabolism in assay [1] turned out to be 81%. For the same compound, the IC50 in assay [2] was 22 µM.

As for `COC(=O)C1CN=CNC1.Cl` (stereo unspecified), in assay [1], the PI metabolism stood at 110%.

For `CCCOC(=O)C1CCC(N)=NC1.Cl` (stereo unspecified), the PI metabolism in assay [1] was found to be 51%. In addition, the half-inhibitory concentration (IC50) in assay [2] amounted to 1.7 µM.

Regarding `CCOC(=O)C1CCC(N)=NC1.Cl` (stereo unspecified), the PI metabolism in assay [1] was 31%. In addition, in assay [2], the concentration for half-maximal inhibition (IC50) was determined as 4.3 µM.

As for `COC(=O)C1CCN=C(N)C1.Cl` (stereo unspecified), the IC50 in assay [3] stood at 120 µM. Moreover, the PI metabolism in assay [1] stood at 9%.

For the compound `CCOC(=O)C1CN=CNC1.Cl` (stereo unspecified), the PI metabolism in assay [1] is 150%.

On to `C#CCOC(=O)C1CN=CNC1.Cl` (stereo unspecified), for which the PI metabolism in assay [1] amounted to 230%.

In assay [4], `COC(=O)C1CCN=C(N)N1.Cl` (stereo unspecified) had an IC50 of 4300 µM.

With `C#CCOC(=O)C1CN=C(N)NC1.Cl` (stereo unspecified), in assay [1], the PI metabolism was found to be 150%. This compound also showed an IC50 in assay [2] of 31 µM.

`COC(=O)C1CCCC(N)=N1.Cl` (stereo unspecified) came in with an IC50 in assay [3] of 250 µM. Also, the PI metabolism in assay [1] is reported as 8.1%.

In the case of `CCOC(=O)C1CN=C(N)NC1.Cl` (stereo unspecified), the PI metabolism in assay [1] was found to be 28%. Further, the concentration for half-maximal inhibition (IC50) in assay [2] stood at 8.2 µM.

For `CCCOC(=O)C1CN=CNC1.Cl` (stereo unspecified), the PI metabolism in assay [1] is reported as 7.1%.

Take `CC(C)OC(=O)C1CN=C(N)NC1.Cl` (stereo unspecified): the PI metabolism in assay [1] is 23%. In assay [2], the IC50 was determined as 29 µM.

`CCCOC(=O)C1CN=C(N)NC1.Cl` (stereo unspecified): the PI metabolism in assay [1] was 4.3%. Moreover, in assay [2], the half-inhibitory concentration (IC50) is 4.8 µM.

`COC(=O)C1CCCN=C1N.Cl` (stereo unspecified) displayed an IC50 in assay [3] of 320 µM. Besides, the PI metabolism in assay [1] is -5.5%.

`COC(=O)C1CCC(N)=NC1.Cl` (stereo unspecified): the PI metabolism in assay [1] amounted to 260%. The same compound showed an IC50 in assay [2] of 10 µM.

For the compound `C#CCOC(=O)C1CCC(N)=NC1.Cl` (stereo unspecified), the PI metabolism in assay [1] is on record as 120%. In assay [2], this compound returned a 50% inhibitory concentration (IC50) of 2.3 µM.

On to `C[N+](C)(C)CCOC(N)=O.[Cl-]` [CARBACHOL], for which the PI metabolism in assay [1] was 470%.
